Calls of active or inactive are those of the source. The calls are words filed in the database; no cut-off is given here.
Columns and labels:
[1] = system: MCF-10A; assay: Phototoxicity against human MCF10A cells preincubated for 5 mins followed by compound washout and subsequent UV irradiation at 1.5 J/cm2 for 5 mins measured after 72 hrs by MTT assay; type: cell-based; conditions: light or radiation study
Outline: (§1)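 Compounds were diluted in DMSO (0.5% final), applied in triplicate for 5 min, then washed out with PBS. After medium removal, cells were irradiated on ice for 5 min at 365 nm (1.5 J/cm²) and then kept 72 h at 37 °C. Viability was read by MTT at 540 nm and expressed relative to 0.5% DMSO controls given the same treatment. EC50 is the concentration killing 50%, as the mean ± SD of at least three experiments.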

[2] = system: A-375; assay: Phototoxicity against human A375 cells preincubated for 5 mins followed by compound washout and subsequent UV irradiation at 1.5 J/cm2 for 5 mins measured after 72 hrs by MTT assay; type: functional, cell-based; conditions: A-375, light or radiation study; outline: as §1
[3] = Phototoxicity index, ratio of CC50 for human MCF10A cells to EC50 for human MCF10A cells under UV irradiation at 1.5 J/cm2; type: cell-based, MCF-10A; conditions: read-out: Ratio CC50/EC50
[4] = Dark toxicity against human MCF10A cells preincubated for 5 mins followed by compound washout and measured after 72 hrs by MTT assay; type: cell-based, MCF-10A
Outline: (§2)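 Cells were plated and allowed to attach overnight. Compounds were diluted in DMSO (0.5% final), with each concentration in triplicate, and applied for 5 min. Cells were then washed in PBS and given fresh medium. Without irradiation, cells were held 72 h at up to 50 μM. MTT (5 mg/mL stock) was added for 4 h, crystals were dissolved in SDS/HCl overnight, and absorbance was read at 540 nm. CC50 is the concentration killing 50% of cells, taken as the mean of at least three experiments.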

[5] = Dark toxicity against human MCF7 cells preincubated for 5 mins followed by compound washout and measured after 72 hrs by MTT assay; type: cell-based; outline: as §2
[6] = system: MCF7; assay: Phototoxicity against human MCF7 cells preincubated for 5 mins followed by compound washout and subsequent UV irradiation at 1.5 J/cm2 for 5 mins measured after 72 hrs by MTT assay; type: functional, cell-based; conditions: MCF7, light or radiation study; outline: as §1
[7] = Selectivity index, ratio of EC50 for human MCF10A cells under UV irradiation at 1.5 J/cm2 to EC50 for human MCF7 cells under UV irradiation at 1.5 J/cm2; type: toxicity; conditions: MCF10A cells versus MCF7 cells, read-out: Ratio EC50
Outline: (§3)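 SI is the EC50 under irradiation in non-tumor MCF10A cells divided by the EC50 under irradiation in the tumor line. Both were MTT read-outs 72 h after 1.5 J/cm² at 365 nm.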

[8] = Selectivity index, ratio of EC50 for human MCF10A cells under UV irradiation at 1.5 J/cm2 to EC50 for human HT-29 cells under UV irradiation at 1.5 J/cm2; type: toxicity; conditions: MCF10A cells versus HT-29 cells, read-out: Ratio EC50; outline: as §3
[9] = system: MCF7; assay: Phototoxicity index, ratio of CC50 for human MCF7 cells to EC50 for human MCF7 cells under UV irradiation at 1.5 J/cm2
[10] = system: A-375; assay: Phototoxicity index, ratio of CC50 for human A375 cells to EC50 for human A375 cells under UV irradiation at 1.5 J/cm2
[11] = system: HT-29; assay: Phototoxicity index, ratio of CC50 for human HT-29 cells to EC50 for human HT-29 cells under UV irradiation at 1.5 J/cm2
[12] = Solubility of the compound in DMSO; type: physicochemical
[13] = Dark toxicity against human A375 cells preincubated for 5 mins followed by compound washout and measured after 72 hrs by MTT assay; type: cell-based, A-375; outline: as §2
[14] = Dark toxicity against human HT-29 cells preincubated for 5 mins followed by compound washout and measured after 72 hrs by MTT assay; type: cell-based; outline: as §2
[15] = Selectivity index, ratio of EC50 for human MCF10A cells under UV irradiation at 1.5 J/cm2 to EC50 for human A375 cells under UV irradiation at 1.5 J/cm2; type: toxicity; conditions: MCF10A cells versus A375 cells, read-out: Ratio EC50; outline: as §3
[16] = system: HT-29; assay: Phototoxicity against human HT-29 cells preincubated for 5 mins followed by compound washout and subsequent UV irradiation at 1.5 J/cm2 for 5 mins measured after 72 hrs by MTT assay; type: functional, cell-based; conditions: HT-29, light or radiation study; outline: as §1
[17] = system: Human immunodeficiency virus 1; assay: Antiviral activity against HIV1 3B infected in human MT4 cells assessed as decrease in viral replication by p24 ELISA; type: functional; conditions: Human immunodeficiency virus 1, 3B, read-out: CIC95
[18] = system: MCF7; assay: Cell cycle arrest in human MCF7 cells assessed as accumulation of cells at G2/M phase at EC50 after 24 hrs under UV-irradiation by propidium iodide staining-based flow cytometric analysis (reference value: 26.3%); type: functional
[19] = system: MCF7; assay: Induction of lysosomal activation in human MCF7 cells at 2 uM after 2 hrs in presence of UV irradiation by Lysotracker Green DND 26 staining-based confocal microscopic analysis; type: functional, cell-based
Outline: (§4)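 MCF7 cells (4x10⁵) on glass slides were loaded with LysoTracker Green DND-26 (175 nM) for 45 min in phenol-red-free, serum-free medium, before 2 µM compound with or without UV activation. Cells were fixed in 2% PFA 20 min or 2 h after UV and imaged confocally (ex 488 nm, em 500–530 nm). Controls were untreated cells with and without irradiation, and cells given PMA (400 nM).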

[20] = system: MCF7; assay: Induction of apoptosis in human MCF7 cells assessed as necrotic cells at EC50 after 4 hrs in presence of photoirradiation by Annexin V-FITC/propidium iodide staining-based flow cytometric analysis relative to control; type: functional
[21] = system: MCF7; assay: Cell cycle arrest in human MCF7 cells assessed as accumulation of cells at G0/G1 phase at EC50 after 24 hrs under UV-irradiation by propidium iodide staining-based flow cytometric analysis (reference value: 44.2%); type: functional
[22] = system: MCF7; assay: Induction of lysosomal activation in human MCF7 cells at 2 uM after 2 hrs in absence of UV irradiation by Lysotracker Green DND 26 staining-based confocal microscopic analysis; type: cell-based; conditions: mcf7, 2 h; outline: as §4
[23] = system: MCF7; assay: Induction of ROS generation in human MCF7 cells at 2 uM preincubated for 30 mins followed by irradiation at 1.5 J/cm2 for 2 hrs by H2DCFDA probe-based fluorescence assay; type: functional, cell-based
Outline: (§5)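 MCF7 cells (3x10⁴) were plated 24 h ahead to reach 80–90% confluence. Compounds were applied for 30 min in phenol-red-free, serum-free medium, and H2DCFDA (10 µM) was added 15 min before irradiation (1.5 J/cm², ~365 nm) or no irradiation. DCF fluorescence (485/535 nm) was read 2 h after light and expressed relative to untreated controls (100%). PMA (400 nM) served as positive control; three independent experiments.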

[24] = system: MCF7; assay: Induction of apoptosis in human MCF7 cells assessed as apoptotic cells at EC50 after 4 hrs in presence of photoirradiation by Annexin V-FITC/propidium iodide staining-based flow cytometric analysis relative to control; type: functional
[25] = system: MCF7; assay: Induction of apoptosis in human MCF7 cells assessed as viable cells at EC50 after 4 hrs in presence of photoirradiation by Annexin V-FITC/propidium iodide staining-based flow cytometric analysis (reference value: 95%); type: functional
[26] = system: MCF7; assay: Cell cycle arrest in human MCF7 cells assessed as accumulation of cells at subG1 phase at EC50 after 24 hrs under UV-irradiation by propidium iodide staining-based flow cytometric analysis (reference value: 4.8%); type: functional
[27] = system: MCF7; assay: Induction of ROS generation in human MCF7 cells at 2 uM measured after 30 mins under dark condition by H2DCFDA probe-based fluorescence assay; type: cell-based; conditions: mcf7, 0.5 h; outline: as §5
[28] = Photogeneration of oxygen in aqueous acetonitrile/water solution at 2.3 x 10^-5M measured after 1 hr under 150W irradiation by ADPA probe based spectra analysis
[29] = system: MCF7; assay: Induction of mitochondrial dysfunction in human MCF7 cells at 2 uM after 2 hrs in presence of UV irradiation by Mitotracker Orange CMTM-ROS staining-based confocal microscopic analysis; type: functional, cell-based
Outline: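 MCF7 cells (4x10⁵) were plated on glass slides for 24 h. They were then loaded with MitoTracker Orange CMTM-ROS (150 nM) for 45 min in phenol-red-free, serum-free medium, before 2 µM compound and UV photoactivation. Cells were fixed in 2% PFA 20 min or 2 h after UV and imaged confocally (ex 543 nm, em 560–620 nm). PMA (400 nM) served as ROS-inducer control.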

[30] = system: MCF7; assay: Cell cycle arrest in human MCF7 cells assessed as accumulation of cells at S phase at EC50 after 24 hrs under UV-irradiation by propidium iodide staining-based flow cytometric analysis (reference value: 24.7%); type: functional
[31] = system: MCF7; assay: Induction of ROS generation in human MCF7 cells at 0.5 to 2 uM measured after 30 mins under dark condition by H2DCFDA probe-based fluorescence assay; type: cell-based; conditions: mcf7, 0.5 h; outline: as §5

Structure (SMILES)	EC50 [1]	EC50 [2]	selectivity ratio [3]	CC50 at 72 h [4]	CC50 at 72 h [5]	EC50 [6]	selectivity ratio [7]	selectivity ratio [8]	Ratio CC50/EC50 [9]	Ratio CC50/EC50 [10]	Ratio CC50/EC50 [11]	solubility [12]	CC50 at 72 h [13]	CC50 at 72 h [14]	selectivity ratio [15]	EC50 [16]	other results
COc1cc(-c2nc3c(nc(C)c4ccc(-c5ccccc5)nc43)o2)cc(OC)c1OC	4.38 µM	1.44 µM	> 11	> 50 µM	> 50 µM	5.94 µM	0.737	7	>8	>35	>81	Soluble	> 50 µM	> 50 µM	3	0.62 µM	–
O=C(c1cc(Cc2ccccc2)cc(CN2CCCS2(=O)=O)c1)c1ncc2cccnc2c1O	–	–	–	–	–	–	–	–	–	–	–	–	–	–	–	–	IC95 [17]: 0.39 µM
COc1ccc(-c2ccc3c(C)nc4c(nnn4-c4ccccc4)c3n2)cc1	0.099 µM	10.1 µM	> 505	> 50 µM	> 50 µM	34 µM	0.003	1.01	>1.5	>5	>508	Soluble	> 50 µM	> 50 µM	0.009	0.099 µM	–
COc1ccc(-n2nnc3c4nc(C)ccc4c(C)nc32)cc1	> 50 µM	> 50 µM	–	> 50 µM	> 50 µM	> 50 µM	–	–	–	–	–	Soluble	> 50 µM	> 50 µM	–	> 50 µM	Activity [18]: 26.6%; Activity [19]: inactive; Activity [20]: 7%; Activity [21]: 43.2%; Activity [22]: Non-Toxic; Activity [23]: inactive; Activity [24]: 4%; Activity [25]: 90%; Activity [26]: 4.5%; Activity [27]: Non-Toxic; Activity [28]: Active; Activity [29]: inactive; Activity [30]: 25.7%; Activity [31]: Non-Toxic
COc1ccccc1-c1ccc2c(C)nc3oc(-c4ccccc4)nc3c2n1	1.17 µM	0.633 µM	> 43	> 50 µM	> 50 µM	1.32 µM	0.884	6	>38	>79	>254	Soluble	> 50 µM	> 50 µM	2	0.197 µM	–
COc1ccccc1-c1ccc2c(C)nc3oc(-c4cc(OC)c(OC)c(OC)c4)nc3c2n1	1.86 µM	0.764 µM	> 27	> 50 µM	> 50 µM	3.53 µM	0.527	9	>14	>65	>254	Soluble	> 50 µM	> 50 µM	2	0.197 µM	–
